OX1R antag-1: OX1R (human) antagonism | OX1R-expressing cells, FRET antagonist read-out | 1.8% of 330,000 active | O43613 | inhibition, % at 6.6 µM; in the data active = inhibition mostly above about 38%, no sharp cut-off; inactive = mostly below about 40%;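 note: 0% = agonist challenge alone and 100% = reference antagonist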
Target sequence (O43613 whole entry, looked up): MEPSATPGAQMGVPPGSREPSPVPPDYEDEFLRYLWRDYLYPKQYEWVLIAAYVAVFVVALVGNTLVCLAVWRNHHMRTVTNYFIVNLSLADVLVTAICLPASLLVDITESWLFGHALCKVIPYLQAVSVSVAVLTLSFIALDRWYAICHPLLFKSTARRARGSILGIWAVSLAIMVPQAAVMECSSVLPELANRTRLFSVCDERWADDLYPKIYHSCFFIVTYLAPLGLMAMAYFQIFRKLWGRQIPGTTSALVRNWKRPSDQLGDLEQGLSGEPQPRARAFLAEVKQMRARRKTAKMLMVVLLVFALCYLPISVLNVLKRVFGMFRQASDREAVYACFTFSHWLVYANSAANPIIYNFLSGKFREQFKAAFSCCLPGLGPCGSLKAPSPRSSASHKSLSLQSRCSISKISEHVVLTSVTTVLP
TAAR1 ag: agonists of human TAAR1; AID 624467; 0.99% of 360,000 active; CHO RD-HGA16 TAAR1, Fluo-8 calcium fluorescence; vehicle wells 0%, saturating PEA agonist 100%; activation, % at 3 µM;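 active = activation above the mean activation of all test compounds in the run plus 3 SD, cut at about 38% in these data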
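Test system: RD-HGA16 (CHO) cells co-expressing Gα16 and hTAAR1 | Doses: Single dose, 3 µM | Schedule: 17-24 h seeding, 75 min 37 °C dye, 30 min RT | Evaluation: % activation from peak over basal fluorescence ratio, DMSO-to-PEA scaled | Technique: Kinetic Fluo-8 calcium fluorescence | Benchmarks: Low control DMSO, high control PEA (EC100)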
TAAR1 antag: human TAAR1 antagonism | Q96RJ0 | CHO RD-HGA16 TAAR1, Fluo-8 calcium fluorescence, antagonist | inhibition, % at 3 µM | 1.5% of 360,000 active | AID 624466;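 active = inhibition above a per-plate cutoff, the mean inhibition of test compounds on that plate plus 3 SD, cut at about 49% in these data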;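 note: 0% = DMSO plus EC80 beta-PEA response and 100% = DMSO alone without agonist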
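Material: RD-HGA16 CHO cells with stable hTAAR1 and Gα16; Dosing: single nominal final test compound concentration of 3 µM; Schedule: seeding 17-24 h prior, 75-min 37 °C, 30-min RT dye loading; Detection: kinetic Fluo-8 calcium fluorescence measurement; Measure: % inhibition from peak post-agonist over basal fluorescence ratio; Benchmarks: vehicle and agonist controls.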
GPR7 antag: blocks human GPR7 receptor signaling | P48145 | GPR7-expressing cells, fluorescence antagonist assay | inhibition, % at 4.4 µM | 1.1% of 290,000 active; in the data active = inhibition above about 16%, passing the limit was not always enough;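 note: cells stimulated with the agonist NPW; 0% = agonist with vehicle and 100% = vehicle without agonist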
Target sequence (P48145 whole entry, looked up): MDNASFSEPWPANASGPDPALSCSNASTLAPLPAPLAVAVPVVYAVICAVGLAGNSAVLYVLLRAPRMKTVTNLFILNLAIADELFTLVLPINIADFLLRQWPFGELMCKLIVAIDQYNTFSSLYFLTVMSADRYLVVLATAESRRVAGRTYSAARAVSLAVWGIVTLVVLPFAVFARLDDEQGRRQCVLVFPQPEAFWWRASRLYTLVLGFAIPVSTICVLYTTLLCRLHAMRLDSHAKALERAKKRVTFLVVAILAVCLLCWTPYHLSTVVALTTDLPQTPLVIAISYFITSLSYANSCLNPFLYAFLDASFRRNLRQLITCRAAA
OX1R antag-2: blocks the human orexin 1 receptor; CHO/OX1R cells, Fluo-8 calcium fluorescence, orexin A; inhibition, % at 5 µM; 0.43% of 330,000 active; O43613;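 active = inhibition above its plate's threshold, mean inhibition of all tested compounds on the plate plus 3 SD, cut at about 37% in these data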;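 note: 0% = orexin A challenge wells and 100% = SB-334867-A antagonist wells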
CHO parental Ca: counter-screen for OX1R antagonists: effect in parental CHO cells; inhibition, % at 5.6 µM; parental CHO-K1, ATP-induced calcium, Fluo-8 fluorescence; 0.63% of 330,000 active;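 active = inhibition above that plate's mean sample inhibition plus 3 SD, cut at about 26% in these data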;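 note: 0% = ATP-challenged DMSO wells and 100% = DMSO wells without ATP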
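Test system: parental CHO cells; detection: calcium-sensitive Fluo-8 fluorescence; evaluation: percent inhibition of calcium signal; also added: ATP as calcium-mobilizing challenge; repeats: one well per compound; control set: ATP-challenged DMSO wells low, unchallenged DMSO wells high; compound: single nominal dose of 5.6 µM per compound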
OX1R Fluo8 conf: OX1R (human) antagonism, confirmed | 38% of 1,100 active | inhibition, % at 5 µM | AID 492963 | shares compounds with OX1R antag-2 | CHO/OX1R cells, orexin A calcium Fluo-8 fluorescence; in the data active = inhibition above about 29%;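 note: 0% = agonist challenge alone and 100% = reference antagonist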
CHO Ca triplic: counter-screen: parental CHO calcium response change, triplicate; shares compounds with OX1R antag-2; parental CHO-K1, ATP-induced calcium, Fluo-8 fluorescence; inhibition, % at 5.6 µM; 9.3% of 1,100 active; AID 492965;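 active = inhibition above a per-plate limit, the mean inhibition of that plate's test compounds plus 3 SD, cut at about 25% in these data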;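 note: 0% = ATP challenge with DMSO and 100% = DMSO without ATP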
Numbers without * were called inactive; nt = no result shown. Rows were chosen to be rich in hits. Some 4.5% of all compounds tested hit in one or more screens of this group.

SMILES	OX1R antag-1	TAAR1 ag	TAAR1 antag	GPR7 antag	OX1R antag-2	CHO parental Ca	OX1R Fluo8 conf	CHO Ca triplic
CCCc1c(-c2cccc(Br)c2)ncn1CCc1ccccc1OC	nt	20.3	33.4	nt	nt	nt	nt	nt
O=C(O/N=C1\CCS(=O)(=O)c2sccc21)c1c(F)cccc1F	13.2	1.6	11.6	-4.6	43.6*	-16.8	16.7	8.9
CC(C)(C)c1cc(=O)n2c(C#N)c(C#N)nc2[nH]1	19.0	3.3	7.8	-6.6	-4.5	2.6	nt	nt
Cc1ccc(CNC(=O)C(C(=O)NCc2ccc(C)o2)c2ncc(C(F)(F)F)cc2Cl)o1	21.9	-1.5	9.5	1.5	-40.8	-9.8	nt	nt
COC(=O)C1=C(C(=O)OC)[C@@H]2N(C)c3ccccc3[C@@]23C[C@@H](C(=O)OC)N(C(=O)C2CCC2)C3=N1	32.4	-1.2	0.8	nt	-28.8	-28.6	nt	nt
COc1cc(C2C(C#N)=C(N)Oc3c2oc(CO)cc3=O)cc(OC)c1OC (stereo unspecified)	19.0	4.3	3.0	-8.2	-14.4	-10.9	nt	nt
COc1cc(/C=N/NC(=O)c2nnn(-c3nonc3N)c2C(C)C)ccc1O	-1.8	17.1	-1.4	2.6	-14.5	10.3	nt	nt
O=C(OCc1ccc(COC(=O)c2cccnc2Cl)cc1)c1cccnc1Cl	18.1	10.8	33.3	-1.2	58.3*	11.8	30.5*	35.6*
O=C(CSc1ncc(-c2ccc(F)cc2)n1Cc1ccco1)Nc1nccs1	45.8	45.7*	40.0	-1.1	22.5	12.0	16.2	-8.5
Brc1ccccc1-n1nnc(-c2nccs2)n1	22.2	14.3	13.3	-14.8	45.2	-11.9	7.4	-7.7
COC(=O)c1ccc(NC(=O)c2ccc3nsnc3c2)cc1	12.4	22.0	-8.0	-9.4	-17.6	-3.5	nt	nt
Cc1cc(C)n(-c2nc(Nc3ccccc3)nc(-n3nc(C)cc3C)n2)n1	5.5	6.3	7.6	-8.0	-10.5	-15.8	nt	nt
N#CCCn1cc(/C=N/NC(N)=S)c(-c2ccc(-c3ccccc3)cc2)n1	2.2	5.8	19.6	-3.2	26.5	-3.3	10.1	3.8
COCCN1C[C@@H](CO)O[C@@H](n2cnc3c(NCCO)ncnc32)C1	nt	0.8	-23.9	nt	nt	nt	nt	nt
Cc1ccc(-n2nnnc2SCn2nnc3ccccc3c2=O)c(C)c1	10.2	5.8	3.0	-6.5	41.6*	7.6	11.7	20.7
Cc1ccc(S(=O)(=O)NCCCCCC(=O)Nc2c(C)n(C)n(-c3ccccc3)c2=O)cc1	3.7	3.3	-15.4	-6.4	-7.5	-9.6	nt	nt
COc1ccc(OC(=O)N2CCOCC2)cc1	-3.1	-0.8	-0.9	-5.6	26.0	2.9	-0.9	3.5
CCOC(=O)c1ccc(N=C2SC(C(=O)Nc3ccc(C(=O)O)cc3)CC(=O)N2Cc2cccs2)cc1 (stereo unspecified)	26.9	1.2	14.7	-1.8	34.7	25.3	18.0	6.6
O=C(Oc1ccc(Cl)c2cccnc12)N1CCCCC1	25.8	17.0	-4.7	-1.0	89.5*	-5.3	-15.3	-3.9
CC1(c2ccc([N+](=O)[O-])cc2)NC(=O)N(CC(=O)Nc2ccc(N3CCCCC3)cc2)C1=O (stereo unspecified)	6.1	42.9*	40.4	nt	20.6	17.6	47.9*	19.7
Cc1nc2c(-c3ccc(Cl)cc3)cnn2c2c1CCC2	45.2	1.5	-12.7	-10.7	39.5*	-9.2	34.4*	-18.5
C[C@@H](NC(=O)c1nc[nH]c1C(=O)NCCCCCNC(=O)OC(C)(C)C)c1ccccc1	7.1	9.6	23.2	nt	-12.4	-26.1	nt	nt
CC(C)=CCC/C(C)=C/CNC(=O)C[C@H]1C[C@H](C(=O)N2CCCCC2)[C@@]2(C)c3[nH]c4cc(CCC(=O)N(C)C)ccc4c3CCN2C1=O	28.4	nt	nt	nt	49.5*	-13.3	21.2	-11.4
CN(C)c1ccc(CC(=O)N2CCCCC2c2cc(C(=O)Nc3ccccc3)no2)cc1 (stereo unspecified)	nt	1.8	-2.4	nt	nt	nt	nt	nt
CCN1C(=O)/C(=C/C=C2/Sc3ccccc3N2CCO)SC1=S	43.5	6.5	2.3	-2.3	21.6	2.5	20.5	25.0*
SMILES	OX1R antag-1	TAAR1 ag	TAAR1 antag	GPR7 antag	OX1R antag-2	CHO parental Ca	OX1R Fluo8 conf	CHO Ca triplic
N#Cc1ccccc1OCC(=O)Nc1cccc(S(=O)(=O)N2CCCCCC2)c1	4.4	11.2	52.9*	nt	35.8	3.7	-1.4	-1.8
Cc1sc2ncnc(N3CCC(C(=O)Nc4nnc(CC(C)C)s4)CC3)c2c1C	19.6	2.7	20.2	nt	-32.4	-23.1	nt	nt
O=C(Nc1nnc(-c2ccccc2Cl)o1)c1ccco1	9.7	6.1	10.8	-4.7	-4.8	-0.6	nt	nt
COc1cccc2cc(-c3nc(-c4cccs4)cs3)c(=O)oc12	31.8	5.8	15.4	3.5	38.5	-4.8	68.9*	-7.1
O=C(Cc1ccccc1)NCC1CCCO1 (stereo unspecified)	28.6	2.6	-23.6	0.9	-4.6	6.7	nt	nt
CC1(c2ccc(OC(F)F)cc2)NC(=O)N(CC(=O)Nc2ccc(N3CCCCC3)cc2)C1=O (stereo unspecified)	-1.1	49.5*	44.4	nt	17.9	14.2	62.4*	31.7*
C=CCN1CC(COCc2ccccc2)OCCS1(=O)=O (stereo unspecified)	nt	-0.4	-6.1	nt	nt	nt	nt	nt
COC(=O)c1cccc(N(CC(=O)NC2CCCCC2)C(=O)CNC(=O)c2cccs2)c1	-5.6	0.8	-12.2	-14.5	-26.2	-13.5	nt	nt
CCN(CC)c1ccc2c(c1)OC(N)=C(C#N)C2c1cccnc1 (stereo unspecified)	16.3	63.6*	-6.6	9.3	28.6	20.4	8.3	9.9
COCCn1c(SCC(=O)N2CCCC2)nc2c(c1=O)SCC2	nt	-0.2	-19.1	nt	nt	nt	nt	nt
O=C(C1CC1)N1CCN(c2nc3ccccc3s2)CC1	5.5	1.3	1.7	2.4	-13.8	-12.6	nt	nt
CCOc1ccc(S(=O)(=O)n2cnc3cc(C)c(C)cc32)cc1	21.8	2.6	-14.8	8.0	60.2*	0.8	-0.6	58.9*
CN(Cc1ccccc1)C(=O)COC(=O)c1cc(NS(=O)(=O)c2cccs2)ccc1O	57.8	12.8	27.9	11.8	43.6*	17.7	30.9*	25.8*
Cc1ccc(NC(=O)COC(=O)c2cccc(C)c2[N+](=O)[O-])cc1S(=O)(=O)N1CCCCC1	4.1	5.7	32.3	nt	44.0*	21.4	14.1	9.2
CCN(C[C@H]1N[C@@](CC)(C(=O)OC)[C@H]2C(=O)N(C)C(=O)[C@@H]12)C(=O)Nc1ccccc1	3.2	0.8	5.5	nt	-3.4	-4.2	nt	nt
Cc1ccc(C(=O)OCn2ncc(Cl)c(Cl)c2=O)cc1	14.8	11.2	20.1	6.8	30.2	20.8	73.0*	19.9

Assay outcomes from PubChem BioAssay.
